Assay outcomes from PubChem.
FXIIa inh 1536 = human FXIIa protease inhibitors, primary screen, biochemical, 1536-well; Coagulation factor XII (Homo sapiens), P00748; purified FXIIa, Boc-QGR-AMC fluorogenic substrate, 2 h; inhibition, % at 5 µM; hit rate 0.3% among 220,000; AID 800, 2007; in the data active means inhibition above about 40%;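 further: 0% = enzyme with no compound and 100% = blank without enzyme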
Thrombin inh = human alpha-thrombin inhibitors, primary screen, counter-screen for coagulation protease inhibitor project, biochemical, 1536-well, fluorogenic AMC substrate; Prothrombin (Homo sapiens), P00734; Boc-VPR-AMC fluorogenic substrate cleavage; inhibition, % at 5 µM; hit rate 0.26% among 220,000; AID 1046, 2008;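 active means inhibition at or above 40%; inactive means inhibition below 40%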;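 further: 0% = enzyme with no compound and 100% = wells without enzyme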
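Material: human alpha-thrombin protein; Also added: Boc-VPR-AMC substrate, 15 µM final; Timing: enzyme reaction carried out at room temperature; Signal: fluorescence, ex 355 nm, em 460 nm; Measure: % inhibition of thrombin; Controls: enzyme without compound as high, wells lacking enzyme as low.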
FXIa inh = human FXIa protease inhibitors, primary screen, biochemical, 1536-well; Coagulation factor XI (Homo sapiens), P03951; purified FXIa, Boc-Glu-Ala-Arg-AMC fluorogenic substrate; inhibition, % at 5 µM; hit rate 0.14% among 220,000;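 active means inhibition of at least 40%; inactive means inhibition below 40%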;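 further: fluorescence of freed AMC excited at 355 nm; 0% = enzyme without compound and 100% = no enzyme blank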
Target sequence (P03951 19-387 limits assumed): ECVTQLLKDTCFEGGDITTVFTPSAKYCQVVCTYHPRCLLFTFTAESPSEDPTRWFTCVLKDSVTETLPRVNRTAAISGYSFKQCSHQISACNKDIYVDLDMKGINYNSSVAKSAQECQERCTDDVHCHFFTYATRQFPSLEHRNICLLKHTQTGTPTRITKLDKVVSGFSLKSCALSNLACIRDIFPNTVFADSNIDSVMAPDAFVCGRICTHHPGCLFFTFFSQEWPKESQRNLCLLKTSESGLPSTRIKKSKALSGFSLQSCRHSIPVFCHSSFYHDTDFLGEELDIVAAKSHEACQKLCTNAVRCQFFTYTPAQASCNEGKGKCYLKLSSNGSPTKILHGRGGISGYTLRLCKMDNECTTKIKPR
Target sequence (P03951 388-625 limits assumed): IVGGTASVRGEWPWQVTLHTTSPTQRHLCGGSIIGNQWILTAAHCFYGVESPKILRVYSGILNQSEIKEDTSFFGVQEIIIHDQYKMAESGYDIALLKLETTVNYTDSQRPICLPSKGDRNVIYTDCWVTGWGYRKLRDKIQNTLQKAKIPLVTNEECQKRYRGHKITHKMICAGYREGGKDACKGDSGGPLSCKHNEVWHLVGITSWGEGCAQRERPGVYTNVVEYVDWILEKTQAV
DTT redox prof = compounds producing H2O2 with reducing agent – biochemical, NIH compound library profiling, artefact control for MLSCN library redox annotation, primary screen. DTT-dependent redox cycling H2O2, phenol red/HRP absorbance; 100% = 100 µM peroxide control, 0% = buffer. activation, % at 10 µM. hit rate 0.03% among 200,000. AID 878, 2007;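 active means activation of at least 50% relative to the plate's high and low controls in the primary single-dose screen; inactive means activation below 50%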;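 further: compound incubated with DTT at 0.8 mM final as the reducing agent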
hK5 inh = human KLK5 protease inhibitors, primary screen, biochemical, 1536-well; Kallikrein-5 (Homo sapiens), Q9Y337; recombinant hK5, fluorogenic AMC substrate cleavage; inhibition, % at 5 µM; hit rate 0.59% among 210,000; AID 873, 2007;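 active means inhibition of 40% or more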;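 further: 0% = enzyme controls without compound and 100% = no-enzyme blanks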
S1P3 antagonist = S1P3 receptor antagonists, primary screen, cell-based; CHO S1P3 NFAT-BLA reporter, FRET fluorescence, antagonist mode; inhibition, % at 4.98 µM; hit rate 0.27% among 170,000;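 active means inhibition above the plate cutoff, the mean inhibition of test wells on that plate plus 3 SD, cut at about 28% in these data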;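 further: cells challenged with S1P at its EC80 of 0.8 µM; blue over green emission ratio from cleaved BLA substrate after 4 h stimulation; 0% = S1P-stimulated wells and 100% = unstimulated DMSO-only wells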
* = called active by the depositor; · = not tested or not shown. The list is not random: actives were taken first. Their share in the collection is about 1.2%.

SMILES	FXIIa inh 1536	Thrombin inh	FXIa inh	DTT redox prof	hK5 inh	S1P3 antagonist
COc1ccc(/C=C/C(=O)OCC(=O)Nc2ccc(N3CCOCC3)cc2)cc1	21.3	19.9	6.5	0.8	82.4*	-12.4
COc1cccc(Cn2c(=S)[nH]c3ccc(N4CCOCC4)cc3c2=O)c1	19.3	1.6	5.9	-1.1	-11.9	·
CC1(C)CC(=O)C(N=Nc2ccc(Br)cc2)=C(O)C1	75.3*	18.9	26.0	·	24.7	-4.0
CC(=O)Nc1cccc(C(=O)OCc2ccccc2)c1	15.6	11.2	28.9	3.2	82.0*	-10.2
Cc1ccc(N(C(=O)CS(=O)CC(=O)Nc2ccc(F)cc2)C(C(=O)NC2CCCCC2)c2ccco2)cc1 (stereo not drawn)	-0.5	-11.0	-4.3	0.4	-5.9	5.7
Cc1cc(N/N=C/c2cccc(Cl)c2)nc(NCc2ccccc2)n1	5.6	-10.1	-4.8	2.1	10.2	-2.0
COc1ccc2[nH]c(=O)c(CN(C(=O)c3cccnc3)c3ccc(C)cc3C)cc2c1	2.9	-0.5	-5.0	·	1.7	1.5
O=C(N/N=C/C=C/c1ccc([N+](=O)[O-])cc1)C1COc2ccccc2O1 (stereo not drawn)	24.8	1.6	8.3	0.2	2.6	10.4
O=C(COC(=O)c1ccc(O)cc1)NCCCc1ccccc1	42.7*	91.4*	27.8	-1.4	22.8	-17.6
CSc1cc(C)n(-c2ccccc2)c(=S)c1C(C)=O	17.8	20.2	1.8	0.5	46.1*	·
CC(=O)c1sc(=S)n(-c2ccccc2)c1C	23.2	13.6	11.2	·	12.8	-6.0
COc1ccc(CNc2nc(-c3cccnc3)nn2S(C)(=O)=O)cc1	7.9	0.6	0.9	0.6	2.5	-9.4
O=C1OC(Nc2ncccn2)c2ccccc21 (stereo not drawn)	106.1*	13.6	8.3	0.3	41.8*	·
Cc1ccc2[nH]c(-c3ccccc3)cc(=O)c2c1	10.7	-3.4	2.8	-0.1	1.7	60.5*
COc1ccc2c(CC(=O)Nc3ncc(C)s3)coc2c1	7.9	-8.7	-0.4	5.2	3.5	-18.6
CCc1ccccc1NC(=O)CSc1nc2c(c(-c3ccco3)c1C#N)CCCC2	-12.2	-10.2	-15.5	3.7	-23.6	-13.9
C=CCNC(=O)C(C#N)c1nc2ccccc2nc1N1CCN(Cc2ccccc2)CC1 (stereo not drawn)	23.5	104.3*	15.7	1.4	35.2	-17.4
COc1ccc(OC)c(CNc2ccc([N+](=O)[O-])cc2C)c1	100.2*	-4.2	4.9	-0.3	0.0	-1.5
Cc1n[nH]c(C)c1CCC(=O)N/N=C/c1cccs1	47.9*	20.2	30.0	·	69.0*	-5.5
CCN(CC)S(=O)(=O)c1cc(C(=O)Nc2nncs2)c(Cl)cc1Cl	2.7	15.2	3.4	0.1	61.8*	2.8
Cn1c(-c2c(N)n(CCc3ccccc3)c3nc4ccccc4nc23)nc2ccccc21	21.7	0.0	15.6	0.1	-23.3	·
Nc1ccccc1C(=O)NNc1c2ccccc2nc2ccccc12	12.9	-3.7	5.2	·	5.8	12.0
COc1ccc(-c2csc(NC(=O)CSc3nc(SC)ns3)n2)cc1	7.1	0.7	5.9	-0.2	-7.0	0.4
CCCCCCCCCCCC(=O)N1CC(=O)NC(=O)C1	46.2*	26.9	27.2	·	54.3*	-10.2
COc1cccc(NC(=S)N(CCCN2CCCC2)Cc2ccco2)c1	10.2	95.1*	-0.5	-0.2	3.1	-4.5
SMILES	FXIIa inh 1536	Thrombin inh	FXIa inh	DTT redox prof	hK5 inh	S1P3 antagonist
COc1ccc(CC(=O)Nc2cc(C)ccn2)cc1	-0.5	29.7	10.2	2.8	82.0*	-15.2
COc1ccc(N=NC2=C(O)CC(C)(C)CC2=O)cc1	-10.9	-8.4	0.4	2.0	4.9	·
Cc1ccc2c(c1)C(=O)N(CCCCO)C2=O	3.6	-1.9	11.2	-0.4	-2.2	-6.7
COc1ccc(CNc2nc(-c3cccnc3)nn2C(=O)C(C)C)cc1	3.4	98.7*	-1.8	-0.2	-14.6	-12.7
Cc1csc(SCC(=O)NCc2ccccc2Cl)n1	21.1	47.6*	25.5	-1.0	35.2	-10.2
CCC(=O)N1CCN=C1SCc1ccccc1	29.1	14.0	11.4	-0.6	41.1*	-16.2
O=C1N=C(N2CCCC2)S/C1=C\C=C\c1ccccc1	2.1	-12.2	-3.0	·	-0.5	6.0
NC(=O)Nc1ccc(C(=O)OCC(=O)Nc2ccc(Cl)cn2)cc1	4.6	-2.2	3.1	·	5.0	4.8
CCCOc1ccc(C(=O)NC(C)C(=O)O)cc1 (stereo not drawn)	40.0*	3.0	18.2	0.2	-5.0	·
CCOC(=O)c1cc2sccc2n1CC(=O)O	15.9	5.8	4.1	0.3	17.1	·
Cc1n[nH]c(C)c1CCC(=O)N/N=C/c1c[nH]c2ccccc12	27.4	2.3	48.0*	·	57.7*	-0.8
Cc1ccc(-c2cc(=O)c3ccccc3[nH]2)cc1	9.3	-1.1	14.2	-0.7	-7.5	-9.3
Cc1ccsc1/C=N\NC(=O)CCc1c(C)n[nH]c1C	4.0	-11.1	-3.0	-2.6	-3.1	5.2
CC(Sc1nnc2ccccn12)C(=O)Nc1ccc(Cl)cn1 (stereo not drawn)	16.9	-6.4	0.8	-0.2	-7.8	7.2
CCOC(=O)Cn1c(=O)oc2cc(S(=O)(=O)NCCCc3ccccc3)ccc21	11.8	2.2	4.4	-0.1	-8.6	·
c1coc(-c2nc(-c3ccco3)c(-c3ccco3)nc2-c2ccco2)c1	-8.0	32.3	25.4	-0.5	70.5*	·
N#C/C(=C\c1ccc[nH]1)C(=O)N1CCCCC1	7.9	1.5	-5.8	·	-3.8	4.8
COc1cccc(OC)c1-c1nn2c(-c3ccco3)nnc2s1	45.4*	37.7	8.3	0.0	45.4*	·
COc1ccc(C2C(C(=O)Nc3ccccc3OC)=C(C)Nc3ncnn32)cc1 (stereo not drawn)	106.7*	25.0	20.3	-0.6	45.4*	-9.3
CC(NC(=O)/C(=C/c1ccc2c(c1)OCO2)NC(=O)c1cccc([N+](=O)[O-])c1)C(=O)O (stereo not drawn)	3.1	-0.8	-1.6	-1.2	-1.0	-11.6
O=C(Cc1ncc(C(F)(F)F)cc1Cl)NCCc1ccccn1	13.3	-2.0	1.7	-1.0	-2.6	1.0
